Data on twelve molecules can be found in ChEMBL document CHEMBL1144553, “alpha-Biphenylsulfonylamino 2-methylpropyl phosphonates: enantioselective synthesis and selective inhibition of MMPs” (Bioorg Med Chem, 2007).

For experiment [1], the target named is T1, Stromelysin-1 (Homo sapiens, UniProt P08254). Description: Inhibition of MMP3 at 100 uM.
Target sequence in this assay (P08254 100-477 limits assumed): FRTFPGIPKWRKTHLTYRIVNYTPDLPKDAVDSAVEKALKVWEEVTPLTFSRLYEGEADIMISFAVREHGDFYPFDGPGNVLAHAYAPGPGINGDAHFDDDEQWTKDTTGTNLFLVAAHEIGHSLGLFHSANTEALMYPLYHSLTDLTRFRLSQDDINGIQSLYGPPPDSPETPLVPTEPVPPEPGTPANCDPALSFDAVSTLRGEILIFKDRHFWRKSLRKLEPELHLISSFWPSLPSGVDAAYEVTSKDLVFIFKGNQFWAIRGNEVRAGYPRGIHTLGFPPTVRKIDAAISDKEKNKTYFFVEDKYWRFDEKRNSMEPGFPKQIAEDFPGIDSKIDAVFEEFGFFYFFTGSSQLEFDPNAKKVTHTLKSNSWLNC
Experiment [2] deals with T2, Matrix metalloproteinase-14 (Homo sapiens, UniProt P50281). Description: Inhibition of MMP14. The method, boiled down:
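Commercial MMP-14 at 1 nM final, preincubated 4 h at 25 °C with inhibitor at seven concentrations in Tris 50 mM pH 7.5/NaCl/CaCl2/Brij 35 buffer with 1% DMSO. Read-out was fluorogenic substrate Mca-Lys-Pro-Leu-Gly-Leu-Dpa-Ala-Arg-NH2 hydrolysis (ex 325, em 400 nm), recorded every 15 s for 20 min, in triplicate. IC50 from Vi/Vo = 1/(1+[I]/IC50).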

The target of experiment [3] is T3, Matrix metalloproteinase-9 (Homo sapiens, UniProt P14780). Description: Inhibition of human recombinant MMP9 expressed in mouse myeloma cells. Format: cell-based. The method, boiled down:
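Human pro-MMP-9 expressed in transfected mouse myeloma cells, APMA-activated (1 mM, 1 h, 37 °C) and used at 2.7 nM final. Preincubated 4 h at 25 °C with inhibitor at seven concentrations in Tris pH 7.5/CaCl2/Brij 35 buffer with 1% DMSO. Fluorogenic Mca-Lys-Pro-Leu-Gly-Leu-Dpa-Ala-Arg-NH2 hydrolysis (ex 325/em 400 nm) was read every 15 s for 20 min, in triplicate. IC50 via Vi/Vo = 1/(1+[I]/IC50).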

Experiment [4] has as its target T4, Interstitial collagenase (Homo sapiens) (UniProt P03956).
T4 sequence (whole entry): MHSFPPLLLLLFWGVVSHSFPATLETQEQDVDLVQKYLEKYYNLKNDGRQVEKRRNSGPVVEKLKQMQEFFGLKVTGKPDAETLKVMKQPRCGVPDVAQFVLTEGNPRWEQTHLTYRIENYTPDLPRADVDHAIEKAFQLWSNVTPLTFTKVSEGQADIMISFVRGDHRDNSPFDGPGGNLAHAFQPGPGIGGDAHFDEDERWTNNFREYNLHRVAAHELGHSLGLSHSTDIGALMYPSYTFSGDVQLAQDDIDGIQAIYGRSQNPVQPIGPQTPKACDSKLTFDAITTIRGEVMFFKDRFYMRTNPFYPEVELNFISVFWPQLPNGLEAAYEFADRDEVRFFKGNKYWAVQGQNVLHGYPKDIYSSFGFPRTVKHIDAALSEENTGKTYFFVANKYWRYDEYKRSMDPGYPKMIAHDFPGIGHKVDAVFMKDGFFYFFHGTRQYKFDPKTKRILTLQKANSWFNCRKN
Description: Inhibition of human recombinant MMP1 at 100 uM.

Experiment [5] has as its target Neutrophil collagenase (Homo sapiens, UniProt P22894). Nature of the experiment: Inhibition of MMP8.
Experiment [6] has as its target T5, Collagenase 3 (Homo sapiens, UniProt P45452). Description: Inhibition of MMP13. The method, boiled down: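 Purchased pro-MMP-13 was APMA-activated (1 mM, 0.5 h, 37 °C) and used at 0.66 nM final. It was preincubated with inhibitor (seven concentrations) for 4 h at 25 °C in Tris pH 7.5 buffer with CaCl2, Brij 35 and 1% DMSO. Cleavage of Mca-Lys-Pro-Leu-Gly-Leu-Dpa-Ala-Arg-NH2 was followed by fluorescence (ex 325/em 400 nm) every 15 s for 20 min, in triplicate. IC50 fitted to Vi/Vo = 1/(1+[I]/IC50).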

Experiment [7] concerns the target 72 kDa type IV collagenase (Homo sapiens, UniProt P08253). Nature of the experiment: Inhibition of human recombinant MMP2 expressed in mouse myeloma cells. It is filed as cell-based. In short, it runs like this:
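Recombinant human pro-MMP-2 from transfected mouse myeloma cells, activated with APMA (2 mM, 1 h, 37 °C) and used at 2.9 nM final. It was preincubated 4 h at 25 °C with inhibitor (seven concentrations) in Tris 50 mM pH 7.5 buffer with 1% DMSO. Mca-Lys-Pro-Leu-Gly-Leu-Dpa-Ala-Arg-NH2 fluorescence (ex 325/em 400 nm) was read every 15 s for 20 min, in triplicate. IC50 from Vi/Vo = 1/(1+[I]/IC50).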

For experiment [8], the target named is T6, Matrilysin (Homo sapiens, UniProt P09237).
T6 sequence (P09237 whole entry): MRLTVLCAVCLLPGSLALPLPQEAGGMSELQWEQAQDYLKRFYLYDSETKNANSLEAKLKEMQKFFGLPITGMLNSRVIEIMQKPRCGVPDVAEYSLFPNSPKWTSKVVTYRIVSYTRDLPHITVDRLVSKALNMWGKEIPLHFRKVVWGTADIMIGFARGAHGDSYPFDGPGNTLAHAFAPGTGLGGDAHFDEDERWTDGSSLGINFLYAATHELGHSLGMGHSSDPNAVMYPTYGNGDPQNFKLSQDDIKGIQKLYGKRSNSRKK
Nature of the experiment: Inhibition of MMP7. In short, it runs like this: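 Pro-MMP-7 from a commercial source, activated with APMA (1 mM, 1 h, 37 °C) and used at 2.4 nM final. It was preincubated 4 h at 25 °C with inhibitor at seven concentrations in Tris pH 7.5 buffer (CaCl2, Brij 35, 1% DMSO). Mca-Lys-Pro-Leu-Gly-Leu-Dpa-Ala-Arg-NH2 cleavage was monitored fluorimetrically (ex 325/em 400 nm) every 15 s for 20 min, in triplicate. IC50 via Vi/Vo = 1/(1+[I]/IC50).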

For experiment [9], the target named is T1, Stromelysin-1. Nature of the experiment: Inhibition of MMP3. In short, it runs like this: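 Purchased MMP-3 at 1 nM final was preincubated with inhibitor (seven concentrations) for 4 h at 25 °C in Tris pH 7.5 assay buffer containing CaCl2, Brij 35 and 1% DMSO. Substrate was Mca-Arg-Pro-Lys-Pro-Val-Glu-Nva-Trp-Arg-Lys(Dnp)-NH2, with fluorescence (ex 325/em 400 nm) read every 15 s over 20 min, in triplicate. IC50 from initial velocities via Vi/Vo = 1/(1+[I]/IC50).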
Target sequence in this assay (P08254 whole entry): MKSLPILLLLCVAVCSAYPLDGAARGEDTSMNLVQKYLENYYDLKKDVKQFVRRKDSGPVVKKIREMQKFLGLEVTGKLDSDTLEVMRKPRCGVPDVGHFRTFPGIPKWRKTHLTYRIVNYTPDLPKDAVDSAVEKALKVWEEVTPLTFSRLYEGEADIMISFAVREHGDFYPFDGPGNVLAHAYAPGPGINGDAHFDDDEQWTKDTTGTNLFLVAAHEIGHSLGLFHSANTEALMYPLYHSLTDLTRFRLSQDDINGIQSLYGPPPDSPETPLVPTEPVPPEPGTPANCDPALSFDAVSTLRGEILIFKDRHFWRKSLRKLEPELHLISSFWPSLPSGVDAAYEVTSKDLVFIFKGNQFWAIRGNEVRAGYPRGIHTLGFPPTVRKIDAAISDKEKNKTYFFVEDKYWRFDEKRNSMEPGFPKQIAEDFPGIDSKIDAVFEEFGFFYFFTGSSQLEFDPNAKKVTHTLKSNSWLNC

Experiment [10] addresses T7, Interstitial collagenase (Homo sapiens, UniProt P03956).
T7 sequence (P03956 whole entry): T4 sequence (whole entry)
Description: Inhibition of MMP1. The method, boiled down: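 Pro-MMP-1 from a commercial source, activated with APMA (2 mM, 1 h, 37 °C). Enzyme at 0.20 nM final was preincubated 4 h at 25 °C with inhibitor at seven concentrations in Tris 50 mM pH 7.5, NaCl, CaCl2, Brij 35 and 1% DMSO. Mca-Lys-Pro-Leu-Gly-Leu-Dpa-Ala-Arg-NH2 was added and fluorescence (ex 325/em 400 nm) read every 15 s for 20 min, in triplicate. IC50 from Vi/Vo = 1/(1+[I]/IC50).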

The target in experiment [11] is T5, Collagenase 3. Description: Inhibition of MMP13 at 100 uM.
Experiment [12] addresses T8, Matrilysin (Homo sapiens) (UniProt P09237).
T8 sequence (whole entry): T6 sequence (P09237 whole entry)
Nature of the experiment: Inhibition of MMP7 at 100 uM.

Experiment [13] deals with T3, Matrix metalloproteinase-9. Description: Inhibition of human recombinant MMP9 expressed in mouse myeloma cells at 100 uM. Format: cell-based.
Experiment [14] deals with T2, Matrix metalloproteinase-14. To be noted: 100 uM.

Neutrophil collagenase, sequence (P22894 whole entry): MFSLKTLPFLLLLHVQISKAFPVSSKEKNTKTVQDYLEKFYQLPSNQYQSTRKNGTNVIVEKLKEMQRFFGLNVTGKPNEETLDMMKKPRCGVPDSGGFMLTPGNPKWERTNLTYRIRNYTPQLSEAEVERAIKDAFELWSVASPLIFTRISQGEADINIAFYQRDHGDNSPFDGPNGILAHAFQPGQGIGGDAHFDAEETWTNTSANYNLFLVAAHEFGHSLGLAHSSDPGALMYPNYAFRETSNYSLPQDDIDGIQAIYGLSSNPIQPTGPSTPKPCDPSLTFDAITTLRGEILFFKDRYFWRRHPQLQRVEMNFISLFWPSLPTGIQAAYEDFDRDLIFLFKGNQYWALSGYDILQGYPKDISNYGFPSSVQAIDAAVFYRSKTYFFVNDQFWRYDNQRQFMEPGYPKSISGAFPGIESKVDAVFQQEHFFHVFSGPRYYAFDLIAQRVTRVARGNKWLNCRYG
72 kDa type IV collagenase, sequence (P08253 whole entry): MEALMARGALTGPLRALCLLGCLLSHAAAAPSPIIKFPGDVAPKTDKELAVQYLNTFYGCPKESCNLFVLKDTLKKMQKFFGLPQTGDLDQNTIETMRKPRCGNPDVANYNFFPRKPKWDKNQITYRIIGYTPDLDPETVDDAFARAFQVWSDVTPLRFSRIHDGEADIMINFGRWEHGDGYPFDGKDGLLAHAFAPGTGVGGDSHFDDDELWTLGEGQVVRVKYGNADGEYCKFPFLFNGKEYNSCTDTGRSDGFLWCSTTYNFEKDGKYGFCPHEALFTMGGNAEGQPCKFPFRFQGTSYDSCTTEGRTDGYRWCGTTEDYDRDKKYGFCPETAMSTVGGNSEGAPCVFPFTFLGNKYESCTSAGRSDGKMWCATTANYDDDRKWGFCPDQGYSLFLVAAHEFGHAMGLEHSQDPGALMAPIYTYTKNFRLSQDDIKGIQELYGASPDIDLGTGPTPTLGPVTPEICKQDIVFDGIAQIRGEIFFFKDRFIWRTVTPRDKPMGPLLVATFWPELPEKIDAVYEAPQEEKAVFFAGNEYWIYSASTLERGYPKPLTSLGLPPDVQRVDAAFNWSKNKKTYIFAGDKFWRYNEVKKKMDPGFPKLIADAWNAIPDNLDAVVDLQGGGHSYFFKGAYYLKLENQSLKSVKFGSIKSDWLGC
T3 sequence (P14780 whole entry): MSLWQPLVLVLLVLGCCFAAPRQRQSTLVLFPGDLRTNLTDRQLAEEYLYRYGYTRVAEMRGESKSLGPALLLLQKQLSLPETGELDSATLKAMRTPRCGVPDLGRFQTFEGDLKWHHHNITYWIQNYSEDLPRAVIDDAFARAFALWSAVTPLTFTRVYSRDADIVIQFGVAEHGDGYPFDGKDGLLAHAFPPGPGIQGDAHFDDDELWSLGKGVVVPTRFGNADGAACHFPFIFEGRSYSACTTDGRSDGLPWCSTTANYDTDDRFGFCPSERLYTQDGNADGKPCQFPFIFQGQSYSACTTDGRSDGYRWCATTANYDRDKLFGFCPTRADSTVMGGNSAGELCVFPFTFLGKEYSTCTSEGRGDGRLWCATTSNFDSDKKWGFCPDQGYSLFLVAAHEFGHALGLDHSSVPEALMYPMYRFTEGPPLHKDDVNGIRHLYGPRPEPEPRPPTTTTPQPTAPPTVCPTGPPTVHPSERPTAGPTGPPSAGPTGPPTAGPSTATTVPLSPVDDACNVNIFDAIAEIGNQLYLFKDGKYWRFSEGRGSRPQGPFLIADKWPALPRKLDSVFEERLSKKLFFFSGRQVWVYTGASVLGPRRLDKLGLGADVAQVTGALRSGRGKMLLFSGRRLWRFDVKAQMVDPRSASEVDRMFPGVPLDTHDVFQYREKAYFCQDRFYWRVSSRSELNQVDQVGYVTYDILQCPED

Take `CC(C)[C@H](NS(=O)(=O)c1ccc(CCc2ccccc2)cc1)P(=O)(O)O`: the inhibition (as a rule, the change of the read-out against control, counted positive when it falls) in experiment [1] turned out to be 34%; in experiment [4], 33%. Besides, the half-maximal inhibitory concentration (IC50) – broadly, the concentration that inhibits the measured activity by half – is 6000 nM in experiment [2]; 7100 nM in [3]; 260 nM in experiment [5]; 820 nM in experiment [6]; 980 nM in experiment [7]; 50000 nM in [8].

For the molecule `Cc1cccc(-c2ccc(S(=O)(=O)N[C@@H](C(C)C)P(=O)(O)O)cc2)c1`, the IC50 came out at 230 nM in [9]; 26 nM in [2]; 64 nM in experiment [3]; 0.4 nM in [5]; 15 nM in experiment [6]; 24 nM in [7]. Also, the IC50 was 320 nM in experiment [10] and 1100 nM in experiment [8].

In the case of `CC(C)[C@H](NS(=O)(=O)c1ccc(-c2ccc(Cl)cc2)cc1)P(=O)(O)O`, the IC50 turned out to be 28 nM in [9]; 47 nM in [2]; 21 nM in [3]; 0.81 nM in experiment [5]; 5.3 nM in [6]; 8.7 nM in experiment [7]. Also, the concentration for half-maximal inhibition (IC50) in [10] worked out at 77 nM; in experiment [8], 1700 nM.

With `COc1ccc(CCc2ccc(S(=O)(=O)N[C@@H](C(C)C)P(=O)(O)O)cc2)cc1`, the inhibition in experiment [1] came out at 31%; in [4], 9%. For the same molecule, the IC50 in experiment [2] was 40000 nM; in experiment [3] it was 680 nM; in experiment [5] it was 110 nM; in experiment [6] it was 480 nM; in [7], 790 nM; in [8], 130000 nM.

For the molecule `COc1ccc(-c2ccc(S(=O)(=O)N[C@H](C(C)C)P(=O)(O)O)cc2)cc1`, the inhibition is 16% in experiment [1]; 68% in [11]; 5% in experiment [4]; 17% in experiment [12]; 40% in experiment [13]; 63% in experiment [14]. Also, in [7], the IC50 was 1100 nM.

In the case of `CC(C)Oc1ccc(-c2ccc(S(=O)(=O)N[C@@H](C(C)C)P(=O)(O)O)cc2)cc1`, the IC50 worked out at 36 nM in [9]; 130 nM in experiment [2]; 24 nM in [3]; 1.5 nM in [5]; 4.2 nM in experiment [6]; 1.8 nM in experiment [7]. Further, the IC50 was 600 nM in [10] and 2000 nM in experiment [8].

With `CCOc1ccc(-c2ccc(S(=O)(=O)N[C@@H](C(C)C)P(=O)(O)O)cc2)cc1`, the IC50 was found to be 12 nM in experiment [9]; 11 nM in [2]; 0.56 nM in experiment [3]; 0.37 nM in experiment [5]; 1.1 nM in experiment [6]; 0.39 nM in experiment [7]. Also, the IC50 in [10] and in [8] was 450 nM each time.

On to `CC(C)[C@H](NS(=O)(=O)c1ccc(-c2cccc(Cl)c2)cc1)P(=O)(O)O`, for which the IC50 turned out to be 440 nM in [9]; 75 nM in experiment [2]; 160 nM in experiment [3]; 1.3 nM in experiment [5]; 24 nM in experiment [6]; 30 nM in experiment [7]. In addition, the results for the IC50 in experiment [10] and in experiment [8] were 320 nM and 2900 nM, respectively.

As for `CC(C)[C@H](NS(=O)(=O)c1ccc(-c2cccc(F)c2)cc1)P(=O)(O)O`, the IC50 amounted to 1200 nM in experiment [9]; 180 nM in experiment [2]; 170 nM in experiment [3]; 2.4 nM in experiment [5]; 63 nM in experiment [6]; 53 nM in [7]. Further, the IC50 in experiment [10] worked out at 590 nM; in experiment [8], 20000 nM.

On to `Cc1ccc(-c2ccc(S(=O)(=O)N[C@@H](C(C)C)P(=O)(O)O)cc2)cc1`, for which the IC50 in [9] is 45 nM; in experiment [2], 11 nM; in experiment [3] it was 4.1 nM; in experiment [5], 0.39 nM; in experiment [6] it was 3.3 nM; in [7], 2.3 nM. The IC50 was 98 nM in [10] and 150 nM in experiment [8].

On to `COc1ccc(-c2ccc(S(=O)(=O)N[C@@H](C(C)C)P(=O)(O)O)cc2)cc1`, for which the IC50 in experiment [9] turned out to be 52 nM; in [2], 79 nM; in experiment [3], 8 nM; in [6], 2.6 nM; in experiment [7], 1.5 nM; in experiment [10], 150 nM. In experiment [8], this molecule gave an IC50 of 460 nM.

`CC(C)[C@H](NS(=O)(=O)c1ccc(-c2ccc(F)cc2)cc1)P(=O)(O)O`: the IC50 in experiment [9] stood at 150 nM; in experiment [2], 32 nM; in [3], 59 nM; in experiment [5] it was 1.1 nM; in experiment [6] it was 13 nM; in experiment [7], 20 nM. The IC50 in experiment [10] was 160 nM; in experiment [8] it was 1400 nM.
